Laboratory results published in ChEMBL document CHEMBL4414584, “Targeting of Fumarate Hydratase from Mycobacterium tuberculosis Using Allosteric Inhibitors with a Dimeric-Binding Mode” (J Med Chem, 2019).
Values after ≈ are worked out from the molar mass of the structure shown. Active and inactive are the calls of the source. No cut-off for these calls is given here.

Key:
[1] = test system: Mycobacterium tuberculosis; assay: Inhibition of Mycobacterium tuberculosis fumarate hydratase expressed in Escherichia coli BL21(DE3) at 50 uM using fumaric acid as substrate preincubated for 5 mins followed by substrate addition incubated for 2 mins and measured at 24 secs interval for 10 mins by spectrometric method relative to control
Procedure, shortened: (§1)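 Coupled assay: Mtb fumarase (33.3 nM) with citrate synthase, malate dehydrogenase, acetyl-CoA (267 µM) and NAD+ (200 µM) in 250 mM Tris pH 8.0, 5 mM MgCl2. Ligand in DMSO pre-equilibrated 5 min at 25 °C, then fumaric acid added. A340 read every 24 s over 10 min. Slope corrected by no-substrate control and normalised to uninhibited control.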

[2] = test system: Mycobacterium tuberculosis; assay: Antimycobacterial activity against Mycobacterium tuberculosis H37Rv assessed as reduction in bacterial growth incubated for 2 weeks in 7H9/DPPC media by 2-fold serial dilution method; type: functional; details: for MIC: 336 h
Procedure, shortened: (§2)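 H37Rv grown in the test medium to OD 0.2–0.4, diluted to OD 0.0002 and added 1:1 to a two-fold serial dilution series of compound. Plates incubated 37 °C for two weeks, then MIC determined.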

[3] = test system: Mycobacterium tuberculosis; assay: Antimycobacterial activity against Mycobacterium tuberculosis H37Rv assessed as reduction in bacterial growth incubated for 2 weeks in 7H9/glucose media by 2-fold serial dilution method; type: functional; details: for MIC: 336 h; procedure, shortened: as §2
[4] = test system: Mycobacterium tuberculosis; assay: Antimycobacterial activity against Mycobacterium tuberculosis H37Rv assessed as reduction in bacterial growth incubated for 2 weeks in GAST-Fe media by 2-fold serial dilution method; type: functional; details: for MIC: 336 h; procedure, shortened: as §2
[5] = test system: Mycobacterium tuberculosis; assay: Antimycobacterial activity against Mycobacterium tuberculosis H37Rv assessed as reduction in bacterial growth incubated for 2 week in 7H9/ADC media by 2-fold serial dilution method; type: functional; details: for MIC: 336 h; procedure, shortened: as §2
[6] = Inhibition of Mycobacterium tuberculosis fumarate hydratase expressed in Escherichia coli BL21(DE3) using fumaric acid as substrate preincubated for 5 mins followed by substrate addition incubated for 2 mins and measured at 24 secs interval for 10 mins by spectrometric method; procedure, shortened: as §1
[7] = test system: Mycobacterium tuberculosis; assay: Inhibition of Mycobacterium tuberculosis fumarate hydratase expressed in Escherichia coli BL21(DE3) at 100 to […] using fumaric acid as substrate preincubated for 5 mins followed by substrate addition incubated for 2 mins and measured at 24 secs interval for 10 mins by spectrometric method; procedure, shortened: as §1
[8] = test system: Mycobacterium tuberculosis; assay: Binding affinity to Mycobacterium tuberculosis fumarate hydratase expressed in Escherichia coli BL21(DE3) assessed as change in melting temperature at 5 mM by Sypro orange dye based differential scanning fluorimetry
[9] = test system: Mycobacterium tuberculosis; assay: Antimycobacterial activity against Mycobacterium tuberculosis H37Rv assessed as growth inhibition at 250 uM supplemented with fresh medium containing compound for every 3 days for 7 days relative to control; type: functional
[10] = test system: Mycobacterium tuberculosis; assay: Binding affinity to Mycobacterium tuberculosis fumarate hydratase expressed in Escherichia coli BL21(DE3) assessed as change in melting temperature at 0.625 mM by Sypro orange dye based differential scanning fluorimetry
[11] = Inhibition of N-terminal His6-tagged Mycobacterium tuberculosis fumarate hydratase expressed in Escherichia coli BL21(DE3) using fumaric acid as substrate preincubated for 10 mins followed by substrate addition and measured immediately by fluorescence-based HTS assay

Work on `COc1ccc(S(=O)(=O)N2CCCCCC2)cc1NC(=O)Cn1cnc2ccccc21` yielded an inhibition [1] of less than 10%.

With `COc1ccc(S(=O)(=O)N2CCSCC2)cc1NC(=O)Cc1n[nH]c(=O)c2ccccc12` the Activity [2] was “inactive”, the Activity [3] was “inactive” and the Activity [4] was “inactive”. For the same compound, the Activity [5] was “inactive” and the IC50 [6] was 4.7 µM.

In the case of `COc1ccc(S(=O)(=O)N2CCCCCC2)cc1`, the inhibition [7] is reported as “inactive” and the ΔTm [8] is reported as 0.1 °C.

For `COc1ccccc1NC(=O)Cc1n[nH]c(=O)c2ccccc12`, the inhibition [7] was “inactive” and the ΔTm [8] was -0.4 °C.

For `COc1ccc(S(=O)(=O)N2CCCCC2)cc1NC(=O)Cc1n[nH]c(=O)c2ccccc12`, the Activity [2] was “inactive”, the Activity [3] was “inactive” and the Activity [4] was “inactive”. For the same compound, the Activity [5] was “inactive” and the IC50 [6] was 4.4 µM.

For `COc1ccc2c(c1)CCN(S(=O)(=O)c1ccc(OC)c(NC(=O)Cc3n[nH]c(=O)c4ccccc34)c1)CC2`, the Activity [2] was “inactive”, the Activity [3] was “inactive” and the Activity [4] was “inactive”. The Activity [5] was “inactive” and the IC50 [6] was 0.67 µM.

`Cc1ccc(S(=O)(=O)N2CCCCCC2)cc1NC(=O)Cc1n[nH]c(=O)c2ccccc12` gave an inhibition [1] of less than 10%.

For `COc1ccc(S(=O)(=O)N2CCc3ccccc3C2)cc1NC(=O)Cc1n[nH]c(=O)c2ccccc12`, the Activity [2] was “inactive”, the Activity [3] was “inactive” and the Activity [4] was “inactive”. The Activity [5] was “inactive” and the IC50 [6] was 2.2 µM.

With `O=C(Cc1nnc(O)c2ccccc12)Nc1cccc(S(=O)(=O)N2CCCCCC2)c1` the inhibition [1] was 16%.

In the case of `COc1ccc(S(=O)(=O)N2CCCCCC2)cc1NC(=O)Cc1nnc(O)c2ccccc12`, the “growth inhibition (GI)” value [9] is reported as 65%, the MIC [2] is reported as greater than 100 µM and the MIC [3] is reported as greater than 100 µM. The ΔTm [10] was 3.9 °C, the MIC [4] was greater than 100 µM and the MIC [5] was greater than 100 µM. It also gave an IC50 [11] of 2.5 µM, an inhibition [1] greater than 90% and an IC50 [6] of 2 µM.

Work on `COc1ccc(S(=O)(=O)N2CC3CC(C2)c2ccccc23)cc1NC(=O)Cc1n[nH]c(=O)c2ccccc12` yielded an inhibition [1] of 44%.

`COc1ccc(S(=O)(=O)N2CCCCCC2)cc1NC(=O)Cc1c[nH]c2ccccc12` gave an MIC [2] of 9.4 µM (≈ 4.15 µg/mL), an MIC [3] of 100 µM (≈ 44.2 µg/mL) and an MIC [4] greater than 100 µM. The MIC [5] was greater than 100 µM and the inhibition [1] was 27%.

In the case of `COc1ccc(S(=O)(=O)N2CCCCCC2)cc1NC(=O)Cc1ccncc1`, the Activity [2] is reported as “inactive”, the Activity [3] is reported as “inactive” and the Activity [4] is reported as “inactive”. The Activity [5] was “inactive” and the inhibition [1] was less than 10%.

For `Nc1cc(S(=O)(=O)N2CCCCCC2)ccc1O`, the inhibition [7] was “inactive” and the ΔTm [8] was -1.6 °C.

In the case of `COc1ccc(C(=O)N2CCCCCC2)cc1NC(=O)Cc1n[nH]c(=O)c2ccccc12`, the inhibition [1] is reported as 14%.

With `O=C(O)Cc1nnc(O)c2ccccc12` the inhibition [7] was “inactive” and the ΔTm [8] was -0.4 °C.

With `COc1ccc(S(=O)(=O)N2CCN(C)CC2)cc1NC(=O)Cc1n[nH]c(=O)c2ccccc12` the Activity [2] was “inactive”, the Activity [3] was “inactive” and the Activity [4] was “inactive”. The Activity [5] was “inactive” and the IC50 [6] was 38 µM.

In the case of `Nc1cccc(S(=O)(=O)N2CCCCCC2)c1`, the inhibition [7] is reported as “inactive” and the ΔTm [8] is reported as -1.2 °C.

For `COc1ccc(S(=O)(=O)N2CCc3cc(OC)c(OC)cc3C2)cc1NC(=O)Cc1n[nH]c(=O)c2ccccc12`, the Activity [2] was “inactive”, the Activity [3] was “inactive” and the Activity [4] was “inactive”. The Activity [5] was “inactive” and the IC50 [6] was 3.4 µM.

Work on `COc1ccc(S(=O)(=O)N2CCCCCCC2)cc1NC(=O)Cc1n[nH]c(=O)c2ccccc12` yielded an MIC [2] of 19 µM (≈ 9.21 µg/mL), an MIC [3] of 25 µM (≈ 12.1 µg/mL) and an MIC [4] greater than 100 µM. It also gave an MIC [5] greater than 100 µM and an IC50 [6] of 4 µM.

With `COc1ccc(S(=O)(=O)N2CCCCCC2)cc1NC(=O)Cc1cccc2ccccc12` the Activity [2] was “inactive”, the Activity [3] was “inactive” and the Activity [4] was “inactive”. For the same compound, the Activity [5] was “inactive” and the inhibition [1] was 21%.

For `CCOC(=O)Cc1nnc(O)c2ccccc12`, the inhibition [7] was “inactive” and the ΔTm [8] was -0.6 °C.

In the case of `COc1ccc(S(=O)(=O)N2CCCCCC2)cc1N`, the inhibition [7] is reported as “inactive” and the ΔTm [8] is reported as -0.7 °C.

For `CC(=O)Nc1cccc(S(=O)(=O)N2CCCCCC2)c1`, the inhibition [7] was “inactive” and the ΔTm [8] was -0.4 °C.

For `COc1ccc(S(=O)(=O)N2CCCCCC2)cc1NC(C)=O`, the inhibition [7] was “inactive” and the ΔTm [8] was -0.6 °C.

Compound `COc1ccc(S(=O)(=O)N2CCCCCC2)cc1NC(=O)Cc1coc2ccccc12` has an MIC [2] of 6.3 µM (≈ 2.79 µg/mL), an MIC [3] of 9.4 µM (≈ 4.16 µg/mL) and an MIC [4] greater than 100 µM. It also gave an MIC [5] greater than 100 µM and an inhibition [1] of less than 10%.

`CNS(=O)(=O)c1ccc(OC)c(NC(=O)Cc2n[nH]c(=O)c3ccccc23)c1` showed an IC50 [6] of 57 µM.

`COc1ccc(S(=O)(=O)NCc2ccccc2)cc1NC(=O)Cc1n[nH]c(=O)c2ccccc12` gave an inhibition [1] of 53%.

With `COc1ccc(S(=O)(=O)N2CCCCCC2)cc1NC(=O)CCc1c[nH]c2ccccc12` the MIC [2] was 9.4 µM (≈ 4.28 µg/mL), the MIC [3] was 25 µM (≈ 11.4 µg/mL) and the MIC [4] was greater than 100 µM. The MIC [5] was greater than 100 µM and the inhibition [1] was 12%.

For `COc1ccc(S(=O)(=O)N2CCCCCC2)cc1NC(=O)Cc1ccnc2ccccc12`, the Activity [2] was “inactive”, the Activity [3] was “inactive” and the Activity [4] was “inactive”. For the same compound, the Activity [5] was “inactive”, the inhibition [1] was 86% and the IC50 [6] was 4.1 µM.

In the case of `COc1ccc2[nH]cc(CC(=O)Nc3cc(S(=O)(=O)N4CCCCCC4)ccc3OC)c2c1`, the MIC [2] is reported as 12.5 µM (≈ 5.89 µg/mL), the MIC [3] is reported as greater than 100 µM and the MIC [4] is reported as greater than 100 µM. The MIC [5] was greater than 100 µM and the inhibition [1] was 38%.

In the case of `COc1ccc(S(=O)(=O)Nc2ccccc2)cc1NC(=O)Cc1n[nH]c(=O)c2ccccc12`, the Activity [2] is reported as “inactive”, the Activity [3] is reported as “inactive” and the Activity [4] is reported as “inactive”. The Activity [5] was “inactive” and the IC50 [6] was 17 µM.

With `CNS(=O)(=O)c1ccc(OC)c(NC(C)=O)c1` the inhibition [7] was “inactive” and the ΔTm [8] was -0.4 °C.

In the case of `COc1ccc(S(=O)(=O)N2CCc3ccccc3CC2)cc1NC(=O)Cc1n[nH]c(=O)c2ccccc12`, the Activity [2] is reported as “inactive”, the Activity [3] is reported as “inactive” and the Activity [4] is reported as “inactive”. The Activity [5] was “inactive” and the IC50 [6] was 0.67 µM.

For `COc1ccc(S(=O)(=O)N2CCS(=O)(=O)CC2)cc1NC(=O)Cc1n[nH]c(=O)c2ccccc12`, the Activity [2] was “inactive”, the Activity [3] was “inactive” and the Activity [4] was “inactive”. The Activity [5] was “inactive” and the IC50 [6] was 13 µM.

Work on `COc1ccc(S(=O)(=O)N2CCCCCC2)cc1NC(=O)Cc1noc2ccccc12` yielded an inhibition [1] of less than 10%.

In the case of `COc1ccc(S(=O)(=O)N2CCOCC2)cc1NC(=O)Cc1n[nH]c(=O)c2ccccc12`, the Activity [2] is reported as “inactive”, the Activity [3] is reported as “inactive” and the Activity [4] is reported as “inactive”. The Activity [5] was “inactive” and the IC50 [6] was 12 µM.
